Test results as given in ChEMBL document CHEMBL1240469, “In vitro and in vivo studies on stilbene analogs as potential treatment agents for colon cancer” (Eur J Med Chem, 2010).
The source made the active and inactive calls. The calls are words filed in the database; no cut-off is given here.

Key:
Serum = assay: Drug level in SCID mouse serum at 10 mg/kg, ip by GC-MS analysis; assay type: ADME, organism-based; design: dose 10 mg/kg, route intraperitoneal; details: in vivo
Procedure, shortened: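 Blood taken at autopsy from xenografted SCID mice after 3 weeks of daily i.p. dosing at 10 mg/kg. Serum (50 μL) was incubated with 1 M sodium acetate pH 5 for 60 min at 37 °C, extracted 3× with ethyl acetate, dried and redissolved. Analysed by GC-MS on a DB-5 column, with quantification against external-standard calibration curves at m/z 255, 298 or 270. Values given as mean ± std.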

Caco-2 = assay: Cytotoxicity against human Caco-2 cells after 3 days by [3H]thymidine incorporation assay; assay type: functional, cell-based
Procedure, shortened: (§1)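 Cells kept in DMEM with 10% FBS at 37 °C, 5% CO2, then plated at 20,000 cells/well. Exposed to a range of concentrations for 3 days at 37 °C, final DMSO 0.1% or less, with DMSO controls. IC50 reported.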

HT-29 [1] = assay: Cytotoxicity against human HT-29 cells after 3 days by [3H]thymidine incorporation assay; assay type: functional, cell-based; procedure, shortened: as §1
Mus musculus = assay: Toxicity in SCID mouse assessed as effect on body weight at 10 mg/kg, ip qd for 3 weeks (reference value: 20.4 +/- 0.4 g); assay type: organism-based; design: dose 10 mg/kg, route intraperitoneal; details: in vivo, 504 h
HT-29 [2] = assay: Antitumor activity against human HT-29 cells xenografted in SCID mouse assessed as reduction tumor weight at 10 mg/kg, ip qd for 3 weeks (reference value: 0.72 +/- 0.1 g); assay type: functional; details: route intraperitoneal
HT-29 [3] = assay: Antitumor activity against human HT-29 cells xenografted in SCID mouse assessed as reduction tumor volume at 10 mg/kg, ip qd for 3 weeks (reference value: 1087 +/- 138.9 mm'3); assay type: functional; details: route intraperitoneal
HT-29 [4] = assay: Induction of apoptosis in human HT-29 cells assessed as PARP cleavage; assay type: functional, cell-based
HT-29 [5] = assay: Induction of apoptosis in human HT-29 cells assessed as caspase3 activity; assay type: functional, cell-based
HT-29 [6] = assay: Reduction of proliferating cell nuclear antigen level in human HT-29 cells by Western blotting; assay type: functional, cell-based
Procedure, shortened: (§2)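 Xenograft tumors from treated SCID mice were homogenized in lysis buffer and pooled by group. Primary antibodies (PCNA or p27) were applied overnight at 4 °C, followed by HRP secondary for 1 h. Bands detected by chemiluminescence, with β-actin as loading control.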

HT-29 [7] = assay: Up-regulation of p27 expression level in human HT-29 cells by immunohistochemistry analysis; assay type: functional, cell-based
Procedure, shortened: (§3)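 Paraffin sections of xenograft tumors, 4 μm thick, incubated overnight with anti-PCNA (1:1000) or anti-p27 (1:50), then biotinylated secondary, avidin-biotin peroxidase and diaminobenzidine, with hematoxylin counterstain. Five random fields per slide were imaged at 400×. PCNA was reported as labeling index (positive cells/total ×100, averaged per tumor); p27 as integrated optical density averaged per tumor and per group; ± SE.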

HT-29 [8] = assay: Up-regulation of p27 expression level in human HT-29 cells by Western blotting; assay type: functional, cell-based; procedure, shortened: as §2
HT-29 [9] = assay: Reduction of proliferating cell nuclear antigen level in human HT-29 cells by immunohistochemistry analysis; assay type: functional, cell-based; procedure, shortened: as §3

SMILES	Drug uptake (Serum) [ng/mL]	IC50 (Caco-2) [µM]	IC50 (HT-29 [1]) [µM]	further results
COc1cc(/C=C\c2ccc(N)cc2)cc(OC)c1	109.1	–	–	–
COc1cc(/C=C/c2ccc(S)cc2)cc(OC)c1	–	> 10	> 10	–
COc1ccc(/C=C\c2cc(OC)cc(OC)c2)cc1 [8Z-3,4',5-TRIMETHOXYSTILBENE]	15.5	0.08	0.04	Activity (Mus musculus): 19.8 g; Activity (HT-29 [2]): 0.61 g; Activity (HT-29 [3]): 1023.6 mm3
COc1cc(/C=C/c2ccc(N)cc2)cc(OC)c1	99	–	–	–
COc1cc(O)cc(/C=C/c2ccc(O)cc2)c1	–	19.2	33.5	–
COc1cc(/C=C\c2ccc(F)cc2)cc(OC)c1	–	> 10	> 10	–
COc1cc(/C=C/c2ccc(F)cc2)cc(OC)c1	–	> 10	> 10	–
COc1ccc(/C=C/c2cc(O)cc(O)c2)cc1 [RESVERATROL 4'-METHYL ETHER]	–	> 30	24.5	–
COC(=O)c1ccc(/C=C/c2cc(OC)cc(OC)c2)cc1	54.6	–	–	–
COc1ccc(/C=C\c2cc(O)cc(O)c2)cc1	–	> 30	> 30	–
COc1cc(/C=C/c2ccc(O)cc2)cc(OC)c1 [PTEROSTILBENE]	–	14.5	23.8	–
COc1ccc(/C=C/c2cc(OC)cc(OC)c2)cc1 [TRISMETHOXYRESVERATROL]	69.9	12	16.1	Activity (Mus musculus): 19.5 g; Activity (HT-29 [2]): 0.57 g; Activity (HT-29 [3]): 590.3 mm3; Activity (HT-29 [4]): inactive; Activity (HT-29 [5]): inactive; Activity (HT-29 [6]): Active; Activity (HT-29 [7]): Active; Activity (HT-29 [8]): Active; Activity (HT-29 [9]): Active
COC(=O)c1ccc(/C=C\c2cc(OC)cc(OC)c2)cc1	18.8	–	–	–
COc1cc(/C=C/c2ccc(OC3OC(CO)C(O)C(O)C3O)cc2)cc(OC)c1 (stereo not drawn)	–	> 10	> 10	–
